# Assay results as given in ChEMBL document CHEMBL1129452, “Phenethylthiazolylthiourea (PETT) compounds as a new class of HIV-1 reverse transcriptase inhibitors. 2. Synthesis and further structure-activity relationship studies of PETT analogs” (J Med Chem, 1996).
# What was measured:
# MT4 [1] = assay: Inhibition of mutant type (Ile100) HIV-1 (IIIB) replication in MT-4 cells; format: functional; conditions: Homo sapiens, read-out: ED50 (the source's name)
# Outline: (§1)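 MT-4 cells (human T cell line) in RPMI 1640 with 10% fetal calf serum, penicillin and streptomycin, seeded at 2 × 10⁴ cells/well. Infected with 10-20 TCID₅₀ of mutant HIV-1 IIIB per well, with the compound added at different concentrations. Incubated at 37 °C in CO₂. Cell viability read by XTT dye at day 5 or 6. Activity taken as the reduction in viral cytopathic effect, given as ED₅₀. Mutants were raised by passage in stepwise increasing concentrations of non-nucleoside RT inhibitors.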
# [2] = target: T1, Human immunodeficiency virus type 1 reverse transcriptase (Human immunodeficiency virus 1, UniProt Q72547); assay: Tested for the inhibition of mutant type (Cys181) HIV-1 (IIIB) RT
# MT4 [3] = assay: Inhibition of mutant type (Cys181) HIV-1 (IIIB) replication in MT-4 cells; format: functional; conditions: Homo sapiens, read-out: ED50 (the source's name); outline: as §1
# [4] = target: T1, Human immunodeficiency virus type 1 reverse transcriptase; assay: Tested for the inhibition of wild type HIV-1 (IIIB) RT
# [5] = target: T1, Human immunodeficiency virus type 1 reverse transcriptase; assay: Tested for the inhibition of mutant type (Ile100) HIV-1 (IIIB) RT
# MT4 [6] = assay: Tested for the inhibition of wild type HIV-1 (IIIB) replication in MT-4 cells; format: functional; conditions: Homo sapiens, read-out: ED50 (the source's name)
# Outline: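 MT-4 human T cells in RPMI 1640 with 10% fetal calf serum, penicillin and streptomycin, seeded at 2 × 10⁴ cells/well and infected with 10-20 TCID₅₀ HIV-1 IIIB per well. Compounds were added over a concentration range and cultures kept at 37 °C in CO₂. Viability was read by XTT at day 5 or 6, and activity was taken as reduction of viral cytopathic effect.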
# MT4 [7] = assay: Inhibition of HIV-1(IIIB) variants (Ile100/Asn103) in HIV-1 MT-4 cells; format: functional; conditions: Homo sapiens, read-out: ED50 (the source's name); outline: as §1
# MT4 [8] = assay: Inhibition of HIV-1(IIIB) variants (Ile100/Cys181) in HIV-1 MT-4 cells; format: functional; conditions: Homo sapiens, read-out: ED50 (the source's name); outline: as §1
SMILES,EC50 (MT4 [1]) [nM],IC50 [2] [nM],EC50 (MT4 [3]) [nM],IC50 [4] [nM],IC50 [5] [nM],EC50 (MT4 [6]) [nM],EC50 (MT4 [7]) [nM],EC50 (MT4 [8]) [nM]
S=C(NCCn1nc2ccccc2n1)Nc1ccc(Br)cn1,2000,100,1000,3,2000,14,,
CCc1cc(NCc2nc3c(Cl)ccc(Cl)c3o2)c(O)nc1C [L-697661],850,7700,> 11000,,850,65,,
S=C(NCCc1ccccn1)Nc1ccc(Br)cn1 [TROVIRDINE],,,,,,20,,
CCOc1ccc(Cl)c(CC/N=C(\S)Nc2ccc(Br)cn2)c1F,900,9,50,2,90,18,> 10000,> 10000
CNC(=O)c1ccc(F)c(CC/N=C(\S)Nc2ccc(Br)cn2)c1F,> 2000,> 2000,300,23,> 2000,80,,
S=C(NCCc1c[nH]c2ccccc12)Nc1ccc(Br)cn1,3000,320,300,30,> 2500,110,,
Cn1cccc1CCNC(=S)Nc1ccc(Cl)cn1,> 2000,1400,> 2000,90,2700,250,,
Fc1ccoc1CC/N=C(\S)Nc1ccc(Cl)cn1,100,140,80,4,230,7,> 10000,> 10000
CN(C)c1ccc(F)c(CCNC(=S)Nc2ccc(Br)cn2)c1F,> 2000,170,1000,7,1900,40,,
CC(=O)NCc1ccc(F)c(CCNC(=S)Nc2ccc(Br)cn2)c1F,> 2000,> 2000,> 2000,45,> 2000,900,,
CCOc1cccc(F)c1CCNC(=S)Nc1ccc(Br)cn1,90,25,7,,50,13,1600,1000
CCOc1ccc(F)c(CC/N=C(\S)Nc2nc(C(F)(F)F)cs2)c1Cl,> 2000,7000,> 2000,47,7000,70,,
N#Cc1ccoc1CCNC(=S)Nc1ccc(Cl)cn1,700,2600,200,60,2600,20,,
COc1ccc(F)c(CCNC(=S)Nc2ccc(C#N)cn2)c1C#N,200,50,30,3,60,1,,
COc1ccc(OC)c(CCNC(=S)Nc2ccc(Cl)cn2)c1F,9,54,3,1,80,2,1000,1000
COc1ccc(F)c(CCNC(=S)Nc2ccc(Br)cn2)c1F,600,60,50,6,870,15,,
CCOc1ccc(F)c(CCNC(=S)Nc2ccc(I)cn2)c1Cl,3000,130,200,8,420,15,,
"CCOc1ccc(F)c(CCNC(=S)Nc2ccc(Br)cn2)c1Cl [THIOUREA, N-(5-BROMO-2-PYRIDINYL)-N'-(2-(2-CHLORO-3-ETHOXY-6-FLUOROPHENYL)ETHYL)-]",400,50,30,12,190,7,,

SMILES,EC50 (MT4 [1]) [nM],IC50 [2] [nM],EC50 (MT4 [3]) [nM],IC50 [4] [nM],IC50 [5] [nM],EC50 (MT4 [6]) [nM],EC50 (MT4 [7]) [nM],EC50 (MT4 [8]) [nM]
COc1ccc2[nH]cc(CC/N=C(\S)Nc3ccc(Br)cn3)c2c1,> 2000,2500,900,320,> 2500,500,,
CN(C)c1ccc(F)c(CCNC(=S)Nc2ccc(Cl)cn2)c1F,> 2000,190,700,8,1900,40,,
Cn1cccc1CC/N=C(\S)Nc1ccc(C#N)cn1,> 2000,1100,> 2000,70,3500,110,,
CCOc1ccc(F)c(F)c1CCNC(=S)Nc1ccc(Br)cn1,1500,10,200,5,20,7,> 10000,> 10000
CN(C)c1cc(F)c(CCNC(=S)Nc2ccc(Cl)cn2)c(F)c1,1500,130,900,20,270,18,,
Fc1cc(F)c(CCNC(=S)Nc2ccc(Cl)cn2)c(F)c1,2000,290,1500,2,810,10,,
Cc1ccnc2c1NC(=O)c1cccnc1N2C1CC1 [NEVIRAPINE],620,,22000,,,150,8000,> 10000
COc1ccc(F)c(CC/N=C(\S)Nc2ccc(Cl)cn2)c1C#N,400,1100,100,5,1100,11,,
O=C1c2c(Cl)ccc(Cl)c2C(=O)N1CCNC(=S)Nc1ccc(Cl)cn1,> 2000,10,> 2000,2,230,19,,
COc1ccc(F)c(CCNC(=S)Nc2ccc(Br)cn2)c1OC,3000,85,200,7,430,12,,
CCOc1ccc(OCC)c(CCNC(=S)Nc2ccc(Br)cn2)c1,> 2000,707,800,18,1650,18,,
Cc1cc2nn(CCNC(=S)Nc3ccc(Br)cn3)nc2cc1C,> 2000,100,> 2000,150,> 2500,220,,
COCc1ccc(F)c(CCNC(=S)Nc2ccc(Br)cn2)c1F,2500,100,300,4,720,6,,
Fc1cccc(F)c1CCNC(=S)Nc1ccc(Br)cn1,600,30,150,,50,13,,
CCOc1ccc(F)c(CCNC(=S)Nc2ccc(Cl)cn2)c1Cl,600,30,7,6,130,8,,
CCOc1c(Cl)cc(F)c(CCNC(=S)Nc2ccc(Br)cn2)c1Cl,1000,660,20,21,240,13,,
CCOc1ccc(F)c(CCNC(=S)Nc2ccc(C#N)cn2)c1Cl,500,30,30,5,110,3,,
